Activity calls are given as the source filed them. The rule behind the calls is not given here.
Experiments:
HEK-Blue hTLR4 = test: (§1) Antiinflammatory activity in LPS-induced HEK-Blue hTLR4 cells assessed as reduction in alkaline phosphatase activity at 10 uM pretreated with compound for 0.5 hr followed by LPS induction and measured after 24 hrs; type: functional; conditions: Homo sapiens, time 24.5 hrs
Outline: (§2)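 HEK-Blue-TLR4 cells (2×10^4/well, DMEM with 10% FBS) were grown for 24 h, then pretreated with compound or DMSO for 0.5 h. LPS was added at 0.5 µg/mL for 24 h. Supernatant ALP activity was read at 405 nm with a kit. Values are mean ± SEM of three independent experiments.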

[1] = as §1; type: functional, Homo sapiens; set-up: scale not given: the % may be the effect or the level left; conditions: time 24.5 hrs; outline: as §2
[2] = Acute toxicity in ICR mouse assessed as pathological changes in kidney at 1000 to 1500 mg/kg, IG measured after 10 days by H and E staining method; type: organism-based; conditions: in vivo, po, 240 h, dose 1000-1500 mg/kg, time 10 day
Outline: (§3)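 ICR mice (27 g ± 1 g; n = 24 total) given a single oral gavage dose on day 1 in CMC-Na with DMSO (<0.1%), dosing solution 50 mg/mL. Untreated mice served as controls. After 10 days, mice were sacrificed under general anaesthesia. Heart, liver, lung, spleen and kidney were harvested for H&E pathology.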

[3] = Tmax in Sprague-Dawley rat at 10 mg/kg, po measured at 5 to 24 hrs by UPLC-MS/MS analysis; type: ADME, organism-based; conditions: in vivo, time 5-24 hrs
Outline: (§4)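 Male SD rats (200 g ± 20 g, n = 6) were dosed orally by gavage at 10 mg/kg, suspended in CMC-Na with DMSO (<0.1%). Tail-vein blood was drawn at 5 min, 15 min, 30 min, 1, 2, 4, 6, 9, 12 and 24 h and centrifuged. Plasma supernatant was precipitated with an equal volume of acetonitrile and run on UPLC-MS/MS. Parameters came from a non-compartmental fit.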

RAW264.7 [4] = test: Antiinflammatory activity in LPS-induced mouse RAW264.7 cells assessed as decrease in LPS-induced IL-6 secretion pretreated for 30 mins followed by LPS-induction and measured after 24 hrs by ELISA analysis; type: functional, cell-based
Outline: (§5)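 RAW 264.7 macrophages were pretreated for 30 min with 1–10 µM compound or DMSO vehicle, then stimulated with LPS (0.5 µg/mL). After 24 h, supernatant IL-6 and TNF-α were measured by ELISA. Results are mean ± SEM of triplicates, expressed as percent of the LPS group, with Student's t-test.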

[5] = Acute toxicity in ICR mouse assessed as pathological changes in liver at 1000 to 1500 mg/kg, IG measured after 10 days by H and E staining method; type: organism-based; conditions: in vivo, po, 240 h, dose 1000-1500 mg/kg, time 10 day; outline: as §3
[6] = Half life in Sprague-Dawley rat at 10 mg/kg, po measured at 5 to 24 hrs by UPLC-MS/MS analysis; type: ADME, organism-based; conditions: in vivo, time 5-24 hrs; outline: as §4
[7] = AUC (0 to infinity) in Sprague-Dawley rat at 10 mg/kg, po measured at 5 to 24 hrs by UPLC-MS/MS analysis; type: ADME, organism-based; set-up: time lower 5 hrs, dose 10 mg/kg, time upper 24 hrs, route po; conditions: in vivo; outline: as §4
RAW264.7 [8] = test: Antiinflammatory activity in LPS-induced mouse RAW264.7 cells assessed as decrease in LPS-induced TNF-alpha secretion pretreated for 30 mins followed by LPS-induction and measured after 24 hrs by ELISA analysis; type: functional, cell-based; outline: as §5
[9] = Cmax in Sprague-Dawley rat at 10 mg/kg, po measured at 5 to 24 hrs by UPLC-MS/MS analysis; type: ADME, organism-based; set-up: dose 10 mg/kg, time 5-24 hrs, route po; conditions: in vivo; outline: as §4
[10] = Toxicity in C57BL/6 mouse assessed as histopathological changes in lung at 5 mg/kg, po measured at 6 hrs by H and E staining analysis; type: organism-based; conditions: in vivo
Outline: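 Lungs from C57BL/6 mice given 5 mg/kg orally every 12 h for 36 h, then intratracheal LPS 5 mg/kg and sacrificed 6 h later, were fixed in 4% PFA, paraffin-embedded and stained with H&E.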

RAW264.7 [11] = test: Binding affinity to MD-2 in mouse RAW264.7 cells assessed as reduction in LPS/MD-2/TLR4 polymers formation incubated for 12 hrs by immunoprecipitation assay; type: cell-based
Mus musculus [12] = test: Antiinflammatory activity in LPS-induced C57BL/6 mouse acute lung injury model assessed as decrease in BALF ALP level at 5 mg/kg, po administered every 12 hrs for 36 hrs followed by LPS-induction for 12 hrs and measured at 6 hrs post LPS challenge by ELISA analysis; conditions: time 54.0 hrs
Mus musculus [13] = test: In vivo Inhibition of NF-kappaB signalling pathway in mouse C57BL/6 lung assessed as decrease in phosphorylated p65 level at 5 mg/kg, po measured for 6 hrs by Western blot analysis; type: functional, organism-based
Outline: (§6)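 In the C57BL/6 ALI model (5 mg/kg oral every 12 h for 36 h, then intratracheal LPS 5 mg/kg, sacrifice at 6 h), lung tissue was lysed in RIPA buffer with PMSF and protein was quantified by Bradford. Samples were run on 10% SDS-PAGE and immunoblotted for p65, phospho-p65 and IκB, with GAPDH as reference.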

[14] = AUC (0 to t) in Sprague-Dawley rat at 10 mg/kg, po measured at 5 to 24 hrs by UPLC-MS/MS analysis; type: ADME, organism-based; set-up: dose 10 mg/kg, time upper 24 hrs, time lower 5 hrs, route po; conditions: in vivo; outline: as §4
[15] = Acute toxicity in ICR mouse assessed as pathological changes in spleen at 1000 to 1500 mg/kg, IG measured after 10 days by H and E staining method; type: organism-based; conditions: in vivo, po, 240 h, dose 1000-1500 mg/kg, time 10 day; outline: as §3
Mus musculus [16] = test: In vivo Inhibition of NF-kappaB signalling pathway in mouse C57BL/6 lung assessed as upregulation of IkappaBalpha protein expression at 5 mg/kg, po measured for 6 hrs by Western blot analysis; type: functional, organism-based; outline: as §6
Homo sapiens = species: Homo sapiens; test: Binding affinity to human recombinant MD-2 assessed as reduction in binding of LPS to MD-2 at 1 uM by ELISA analysis
[17] = Acute toxicity in ICR mouse assessed as pathological changes in heart at 1000 to 1500 mg/kg, IG measured after 10 days by H and E staining method; type: organism-based; conditions: in vivo, po, 240 h, dose 1000-1500 mg/kg, time 10 day; outline: as §3
Mus musculus [18] = test: Antiinflammatory activity in LPS-induced C57BL/6 mouse acute lung injury model assessed as decrease in total protein level at 5 mg/kg, po administered every 12 hrs for 36 hrs followed by LPS-induction for 12 hrs and measured at 6 hrs post LPS challenge; type: functional, organism-based; conditions: time 54.0 hrs
Outline: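 Same C57BL/6 regimen: 5 mg/kg oral in 0.5% CMC-Na every 12 h for 36 h, then intratracheal LPS 5 mg/kg 12 h later, with sacrifice at 6 h. BALF was collected by rinsing the left lung with saline 4 times and centrifuged (1000 rpm, 4 °C, 10 min). Supernatant protein was measured by BCA assay.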

[19] = Acute toxicity in ICR mouse assessed as pathological changes in lung at 1000 to 1500 mg/kg, IG measured after 10 days by H and E staining method; type: organism-based; conditions: in vivo, po, 240 h, dose 1000-1500 mg/kg, time 10 day; outline: as §3
Mus musculus [20] = test: Antiinflammatory activity in LPS-induced C57BL/6 mouse acute lung injury model assessed as decrease in […] TNF-alpha mRNA expression level at 5 mg/kg, po administered every 12 hrs for 36 hrs followed by LPS-induction for 12 hrs and measured at 6 hrs post LPS challenge by q-RTPCR analysis; type: functional, organism-based; conditions: time 54.0 hrs
Outline: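 C57BL/6 mice (8 per group) were gavaged with 5 mg/kg in 0.5% CMC-Na every 12 h for 36 h. LPS (5 mg/kg) was instilled intratracheally 12 h after the last dose. Mice were euthanized 6 h later and lung TNF-α mRNA was measured by real-time qRT-PCR.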

For `Cc1ccc(COc2ccc(/C=C/C(=O)Nc3nc4ccccc4s3)cc2)cc1`, the Activity (HEK-Blue hTLR4) was “inactive”.
Compound `O=C(/C=C/c1ccc(OCc2cccc(F)c2)cc1)Nc1nc2ccccc2s1` has an Activity [1] of 19%.
With `COc1cccc(COc2ccc(/C=C/C(=O)Nc3nccs3)cc2)c1` the Activity (HEK-Blue hTLR4) was “inactive”.
With `Cc1ccc(COc2ccc(/C=C/C(=O)Nc3nc4ccccc4[nH]3)cc2)cc1` the Activity [1] was 43.08%.
With `O=C(/C=C/c1ccc(OCc2c(Cl)cccc2Cl)cc1)Nc1nc2ccccc2s1` the Activity [1] was 11.99%.
`O=C(O)/C=C/c1ccccc1` [CINNAMIC ACID] showed an Activity [1] of 9.51%.
With `Cc1cccc(COc2ccc(/C=C/C(=O)Nc3nc4ccccc4s3)cc2)c1` the Activity [1] was 9.26%.
In the case of `O=C(/C=C/c1ccc(OCc2ccc3ccccc3c2)cc1)Nc1nc2ccccc2s1`, the Activity [1] is reported as 14.17%.
Work on `Cc1ccc(COc2ccc(/C=C/C(=O)Nc3nccs3)cc2)cc1` yielded an Activity [1] of 15.31%.
For `COc1ccc(COc2ccc(/C=C/C(=O)Nc3nc4ccccc4s3)cc2)cc1`, the Activity [1] was 16.39%.
In the case of `O=C(/C=C/c1ccc(OCc2c(Cl)cccc2Cl)cc1)Nc1nccs1`, the Activity [1] is reported as 8.16%.
For `O=C(/C=C/c1ccc(OCc2ccc(F)cc2)cc1)Nc1nc2ccccc2[nH]1`, the Activity [1] was 29.65%.
With `COc1cccc(COc2ccc(/C=C/C(=O)Nc3nc4ccccc4[nH]3)cc2)c1` the Activity [2] was “Non-Toxic”, the Tmax [3] was 3.5 h and the IC50 (RAW264.7 [4]) was 2.58 µM. The Activity (RAW264.7 [4]; dose 1-10 µM, time 24.5 hrs) was “Dose-Dependent Effect”, the Activity [5] was “Non-Toxic” and the half-life [6] was 4.25 h. For the same compound, the AUC(0-inf) [7] was 465 ng·h/mL, the IC50 (RAW264.7 [8]) was 8.41 µM and the Activity (RAW264.7 [8]; dose 1-10 µM, time 24.5 hrs) was “Dose-Dependent Effect”. The Cmax [9] was 163 ng/mL, the Activity [10] was “Non-Toxic” and the Activity (RAW264.7 [11]) was “Active”. The Activity (Mus musculus [12]) was “Active”, the inhibition (Mus musculus [13]) was “Active” and the AUC(0-t) [14] was 462 ng·h/mL. For the same compound, the Activity [15] was “Non-Toxic”, the Activity (Mus musculus [16]) was “Active” and the Activity (Homo sapiens) was “Active”. For the same compound, the Activity [1] was 64.3%, the Activity [17] was “Non-Toxic” and the Activity (Mus musculus [18]) was “Active”. For the same compound, the Activity [19] was “Non-Toxic” and the Activity (Mus musculus [20]) was “Active”.
In the case of `O=C(/C=C/c1ccc(OCc2cccc(Cl)c2)cc1)Nc1nccs1`, the Activity (HEK-Blue hTLR4) is reported as “inactive”.
Compound `O=C(/C=C/c1ccc(OCc2cccc(F)c2)cc1)Nc1nc2ccccc2[nH]1` has an Activity [1] of 55.45%.
With `O=C(/C=C/c1ccc(OCc2ccc(F)cc2)cc1)Nc1nc2ccccc2s1` the Activity [1] was 12.84%.
`O=C(/C=C/c1ccc(OCc2cccc(F)c2)cc1)Nc1nccs1` gave an Activity [1] of 7.66%.
`COc1cccc(COc2ccc(/C=C/C(=O)Nc3nc4ccccc4s3)cc2)c1` gave an Activity [1] of 14.12%.
With `O=C(/C=C/c1ccc(OCc2c(Cl)cccc2Cl)cc1)Nc1nc2ccccc2[nH]1` the Activity [1] was 19.64%.
Compound `O=C(/C=C/c1ccc(OCc2ccc3ccccc3c2)cc1)Nc1nccs1` has an Activity [1] of 3.63%.
Compound `Cc1cccc(COc2ccc(/C=C/C(=O)Nc3nccs3)cc2)c1` has an Activity [1] of 2.28%.
For `CC(C)c1ccc(COc2ccc(/C=C/C(=O)Nc3nc4ccccc4s3)cc2)cc1`, the Activity [1] was 14.04%.
With `CC(C)c1ccc(COc2ccc(/C=C/C(=O)Nc3nccs3)cc2)cc1` the Activity (HEK-Blue hTLR4) was “inactive”.
In the case of `O=C(/C=C/c1ccc(OCc2cccc(Cl)c2)cc1)Nc1nc2ccccc2s1`, the Activity (HEK-Blue hTLR4) is reported as “inactive”.
With `O=C(/C=C/c1ccc(OCc2ccc(F)cc2)cc1)Nc1nccs1` the Activity [1] was 12.05%.
Compound `O=C(/C=C/c1ccc(OCc2ccc3ccccc3c2)cc1)Nc1nc2ccccc2[nH]1` has an Activity [1] of 9.07%.
Compound `O=C(/C=C/c1ccc(OCc2cccc(Cl)c2)cc1)Nc1nc2ccccc2[nH]1` has an Activity [1] of 41.13%.
With `COc1ccc(COc2ccc(/C=C/C(=O)Nc3nccs3)cc2)cc1` the Activity (HEK-Blue hTLR4) was “inactive”.

Source: ChEMBL document CHEMBL5346935, “Novel O-benzylcinnamic acid derivative L26 treats acute lung injury in mice by MD-2” (Eur J Med Chem, 2023)
